A selection: hits, their analogues and other compounds. The true share with any hit is near 2.3%.
V1aR counter: agonists of human V1a receptor, primary screen, counter-screen for OXTR agonist project, fluorescence, CHO-V1R cells | Vasopressin V1a receptor (Homo sapiens), P37288 | Fluo-8 calcium fluorescence, agonist mode; 0% DMSO, 100% 3 nM vasopressin | activation, % at 3 µM | actives 0.25% (n = 320,000);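 active means activation above the mean activation of all tested compounds plus 3 SD, per screening run, cut at about 20% in these data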;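 further: signal is peak over basal fluorescence ratio across a 100 second FLIPR read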
Target sequence (P37288 whole entry, looked up): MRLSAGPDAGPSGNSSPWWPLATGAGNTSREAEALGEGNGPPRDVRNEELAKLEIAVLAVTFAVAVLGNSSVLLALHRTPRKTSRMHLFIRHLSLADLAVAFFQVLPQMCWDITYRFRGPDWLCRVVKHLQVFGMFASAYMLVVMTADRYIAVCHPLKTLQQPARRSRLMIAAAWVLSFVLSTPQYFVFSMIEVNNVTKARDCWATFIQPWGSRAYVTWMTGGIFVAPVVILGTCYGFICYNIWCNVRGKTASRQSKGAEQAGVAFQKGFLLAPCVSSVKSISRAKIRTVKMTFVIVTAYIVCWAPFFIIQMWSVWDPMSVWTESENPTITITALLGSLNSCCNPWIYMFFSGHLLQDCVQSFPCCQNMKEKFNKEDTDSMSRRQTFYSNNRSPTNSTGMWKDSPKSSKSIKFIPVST
TAAR1 ag: human TAAR1 agonists, primary screen, Fluo-8 calcium fluorescence, CHO RD-HGA16 cells. activation, % at 3 µM. vehicle wells 0%, saturating PEA agonist 100%. actives 0.99% (n = 360,000);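 active means activation above the mean activation of all test compounds in the run plus 3 SD, cut at about 38% in these data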
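test system = CHO RD-HGA16 cells carrying human TAAR1 plus Gα16 | schedule = 17-24 h seeding, 75 min 37 °C dye, 30 min RT | compound dosing = 3 µM single concentration | control set = DMSO and PEA EC100 | replicates = n 1 | signal = Fluo-8 fluorescence, 5 s baseline then 140 s kinetic read | measure = percent activation vs PEA EC100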
OXTR potentiator: human OXTR potentiators, primary screen, fluorescence, CHO-OTR cells, Fluo-8 calcium; activation, % at 3 µM; Oxytocin receptor (Homo sapiens), P30559; actives 0.061% (n = 320,000); Fluo-8 calcium fluorescence, potentiator mode; 0% = oxytocin EC15, 100% = EC100;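 active means activation above that plate's cutoff, the mean activation of tested compounds plus 3 SD, cut at about 6.6% in these data, passing the limit was not always enough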
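Dosing: Single dose, 3.0 µM nominal final compound concentration | Material: Human OTR in CHO cells | Technique: Kinetic Fluo-8 calcium fluorescence | Benchmarks: EC15 oxytocin alone as 0%, 75 nM oxytocin as 100% | Probe or stimulus: Oxytocin at about EC15, sub-maximal agonist stimulus | Incubation: Compound 6 min at room temperature before oxytocin, 100 s read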
OXTR agonist: human OXTR agonists, primary screen, fluorescence, CHO-OTR cells, Fluo-8 calcium; actives 0.32% (n = 320,000); Fluo-8 calcium fluorescence; normalized: DMSO 0%, oxytocin 100%; AID 2435, 2010; activation, % at 3 µM;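 active means activation above the mean of all tested compounds plus 3 SD, cutoff set per screening run, cut at about 20% in these data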;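 further: peak over basal fluorescence ratio from a 100 s FLIPR kinetic read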
TAAR1 antagonist: human TAAR1 antagonists, primary screen, Fluo-8 calcium fluorescence, CHO RD-HGA16 cells; antagonist; inhibition, % at 3 µM; actives 1.5% (n = 360,000);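 active means inhibition above a per-plate cutoff, the mean inhibition of test compounds on that plate plus 3 SD, cut at about 49% in these data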
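Material: RD-HGA16 CHO cells with stable hTAAR1 and Gα16; Dosing: single nominal final test compound concentration of 3 µM; Schedule: seeding 17-24 h prior, 75-min 37 °C, 30-min RT dye loading; Detection: kinetic Fluo-8 calcium fluorescence measurement; Measure: % inhibition from peak post-agonist over basal fluorescence ratio; Benchmarks: vehicle and agonist controls.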
nonsel antag count: nonselective antagonists in TAAR1 counter-screen cells, counter-screen for hTAAR1 antagonist project, cell-based, fluorescence, calcium; shares compounds with TAAR1 antagonist; counterscreen cell line, antagonist mode; inhibition, % at 3 µM; actives 77% (n = 2,400); AID 651780, 2012; in the data active means inhibition above about 22%;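 further: CHO-Ga16 host cells stimulated with ATP at an EC80 level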
TAAR1 ant conf: human TAAR1 antagonists, retest of hits, confirmation, cell-based, fluorescence; shares compounds with TAAR1 antagonist; TAAR1-expressing cells, fluorescence antagonist read-out; inhibition, % at 3 µM; actives 40% (n = 2,400); AID 651785, 2012; in the data active means inhibition above about 49%;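 further: CHO-Ga16 host cells challenged with agonist PEA near its EC80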
Ga16 ag counter: calcium activation in Ga16-expressing cells, counter-screen for TAAR1 antagonist project, cell-based, fluorescence; shares compounds with TAAR1 antagonist; agonist counterscreen; activation, % at 3 µM; actives 18% (n = 2,400); AID 651953, 2012; in the data active means activation above about 12%
TAAR1 ag counter: TAAR1 activation by candidate antagonists – cell-based, fluorescence, counter-screen for TAAR1 antagonist project; shares compounds with TAAR1 antagonist; hTAAR1 cell line, agonist mode; activation, % at 3 µM; actives 2% (n = 2,400); in the data active means activation above about 37%;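 further: CHO cells stably expressing TAAR1 with calcium dye readout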
Large screens that a line does not name were inactive (follow-up assays come after a bar, where shown).

Cc1csc(N2CCN(c3cc4nc(-c5ccncc5)[nH]c4cc3Cl)CC2)n1	TAAR1 antagonist 58 | nonsel antag count 30 | TAAR1 ant conf inactive | Ga16 ag counter inactive | TAAR1 ag counter inactive
C[C@@H]1CN([C@@H](C)CO)C(=O)CCCn2cc(nn2)CO[C@H]1CN(C)C(=O)CCC(F)(F)F	none (no result: V1aR counter, OXTR potentiator, OXTR agonist)
CN(Cc1cnn(C)c1)C(=O)c1cc(COc2c(F)cccc2F)on1	TAAR1 antagonist 105 | nonsel antag count inactive | TAAR1 ant conf inactive | Ga16 ag counter inactive | TAAR1 ag counter inactive
COc1ccc(/C=N/NC(=O)c2ccccc2OCc2ccccc2)c(OC)c1	TAAR1 antagonist 49 | nonsel antag count inactive | TAAR1 ant conf inactive | Ga16 ag counter inactive | TAAR1 ag counter inactive
COc1ccccc1C(O)(c1ccccc1)c1ccccc1OC	none (no result: V1aR counter, OXTR potentiator, OXTR agonist)
CCCc1cc(C(=O)Nc2ccc(C(=O)c3ccc(C)cc3)cc2)n(C)n1	TAAR1 antagonist 64 | nonsel antag count 29 | TAAR1 ant conf 49 | Ga16 ag counter inactive | TAAR1 ag counter inactive
Cc1nc2c(c(=O)c3ccccc3n2C)c(=O)n1C1CCCC1	none (no result: V1aR counter, OXTR potentiator, OXTR agonist)
CC(=O)c1ccc(N2CCN(C(=O)CCCn3c(=O)[nH]c4ccc(Br)cc4c3=O)CC2)cc1	TAAR1 antagonist 67 | nonsel antag count 37 | TAAR1 ant conf 54 | Ga16 ag counter inactive | TAAR1 ag counter inactive
Cc1ccc2cc(NC(=O)c3ccc(C(C)(C)C)cc3)ccc2n1	TAAR1 antagonist 58 | nonsel antag count 25 | TAAR1 ant conf inactive | Ga16 ag counter inactive | TAAR1 ag counter inactive
Cc1cccc(C)c1NC(=O)C1c2ccccc2OCC(=O)N1CCc1c[nH]c2ccccc12 (configuration not stated)	none (no result: V1aR counter, OXTR potentiator, OXTR agonist)
Nc1nc(Cl)cc(NCCc2ccc(O)cc2)n1	none
Cc1ccc(NC(=O)CN(Cc2ccco2)Cc2ccccc2O)cc1C	TAAR1 antagonist 52 | nonsel antag count 24 | TAAR1 ant conf inactive | Ga16 ag counter inactive | TAAR1 ag counter inactive
COc1ccc(/C=N/NC(=O)c2nc(-c3ccccc3)cc(-c3ccccc3)n2)cc1O	TAAR1 antagonist 63 | nonsel antag count 35 | TAAR1 ant conf 53 | Ga16 ag counter inactive | TAAR1 ag counter inactive
CCCCC(=O)/C=C/n1c(=S)oc2ccccc21	none
CC/C(=C(/CC)c1ccc(O)cc1)c1ccc(O)cc1	TAAR1 antagonist 57 | nonsel antag count 23 | TAAR1 ant conf inactive | Ga16 ag counter inactive | TAAR1 ag counter inactive
CCc1c(-c2ccccc2)ncn1CCc1ccccc1OC	none (no result: V1aR counter, OXTR potentiator, OXTR agonist)
COC(=O)[C@]12C[C@H](CC(=O)N3CCSCC3)C(=O)N(Cc3ccccc3)C1=C[C@H](C(C)(C)C)O[C@@H]2C	none (no result: V1aR counter, OXTR potentiator, OXTR agonist)
O=C(CSc1nnc(-c2ccc(Cl)cc2)n1Cc1ccco1)Nc1ccc2c(c1)OCCO2	none
